We go through 37 sequences from the array DNA melting data of Ke et al. (doi:10.1101/2024.01.08.574731).

A short description of series [1]: melting temperature; fluorescence melt of hairpins on a sequencing array, two-state fit, raised by 9.35 °C to match UV melts. The settings on record: sodium 0.088 M. The procedure, abridged: (§1)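 Cy3 signals were normalised both to pre-quench Cy3 and to control constructs. They came from library hairpins carrying annealed Cy3 and quencher oligos on a sequenced MiSeq flow cell, imaged in 50 mM Na-HEPES pH 8.0, 25 mM NaCl, in 2.5 °C steps up to 60 °C. Bootstrapped two-state fits gave melting temperature and folding enthalpy, and four replicates were combined by inverse variance. Fitted temperatures were then raised by 9.35 °C to match UV melts.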

Series [2] can be described thus: folding enthalpy; higher = less favourable; fluorescence melt of hairpins on a sequencing array, two-state fit. The settings on record: sodium 0.088 M. Summed up: as §1

Take GCTTTGCGAAAGCAAGGC ((.((((....)))).)): the Tm in series [1] was 62.1 °C. The folding enthalpy in series [2] is -21.3 kcal/mol.

GCTTTGCGAAAGCATAGC (((.(((....))).))): in series [1], the Tm was determined as 53.2 °C. Moreover, the folding enthalpy in series [2] is -47.2 kcal/mol.

With GCTTTGCGAAAGCCATGC ((.(.((....)).).)), the Tm in series [1] worked out at 31.3 °C. In series [2], the folding enthalpy is -11.6 kcal/mol.

Consider GCTTTGCGAAAGCTAAGC ((((.((....)).)))), for which the Tm in series [1] stood at 62.7 °C. Moreover, in series [2], the folding enthalpy was -28.8 kcal/mol.

For the sequence GCTTTGCGAAAGCTCAGC (((..((....))..))), the Tm in series [1] worked out at 44.3 °C. In addition, in series [2], the folding enthalpy is -14.4 kcal/mol.

Turning to GCTTTGCGAAAGCTGAGC (((..((....))..))), the Tm in series [1] came to 56.8 °C. Besides, the folding enthalpy in series [2] is -15.2 kcal/mol.

For GCTTTGGGAAACCAAAGC (((((((....))))))), in series [1], the Tm turned out to be 65 °C. Besides, in series [2], the folding enthalpy is -47.1 kcal/mol.

On to GCTTTGGGAAACCAGAGC (((.(((....))).))), for which the Tm in series [1] came to 48 °C. Further, in series [2], the folding enthalpy was -27 kcal/mol.

On to GCTTTTGGAAACGAAAGC (((((.(....).))))), for which the Tm in series [1] amounted to 47.2 °C. For the same sequence, in series [2], the folding enthalpy was -39 kcal/mol.

As to GGAAAACGAAAGTTATCC (((.(((....))).))), the Tm in series [1] came out at 37 °C. The folding enthalpy in series [2] is -29.6 kcal/mol.

Regarding GGAAAACGAAAGTTGTCC (((.(((....))).))), the Tm in series [1] turned out to be 44.6 °C. For the same sequence, the folding enthalpy in series [2] was -26.1 kcal/mol.

For GGAAAATCGAAAGATTCC (((..(((....)))))), in series [1], the Tm was found to be 29.1 °C. In addition, the folding enthalpy in series [2] is -7.3 kcal/mol.

Take GGAAACCGAAAGGTCTCC (((.(((....))).))): in series [1], the Tm was 44.8 °C. In series [2], the folding enthalpy was -27.5 kcal/mol.

On to GGAAACCGAAAGGTTCC (((.(((....)))))), for which the Tm in series [1] stood at 51.9 °C. Besides, in series [2], the folding enthalpy was -18.8 kcal/mol.

Turning to GGAAACGAAAGTTCCTCC ((((((....)))..))), the Tm in series [1] is 44.1 °C. Further, in series [2], the folding enthalpy was -18.3 kcal/mol.

As for GGAAACGAAAGTTGCTCC ((((((....)))..))), the Tm in series [1] stood at 27.1 °C. Moreover, the folding enthalpy in series [2] is -12.8 kcal/mol.

For GGAAACGAAAGTTTCC ((((((....)))))), in series [1], the Tm turned out to be 63.3 °C. Also, the folding enthalpy in series [2] was -34.6 kcal/mol.

Regarding GGAAACGAAAGTTTCTCC ((((((....)))..))), in series [1], the Tm came to 45.9 °C. Moreover, in series [2], the folding enthalpy is -13.8 kcal/mol.

With GGAAACGGAAACGCTTCC ((((.((....)).)))), the Tm in series [1] worked out at 43.4 °C. Moreover, the folding enthalpy in series [2] is -34.1 kcal/mol.

As for GGAAACGGAAACGTTCCC ((.((((....)))).)), in series [1], the Tm stood at 45.1 °C. Moreover, in series [2], the folding enthalpy was -23.1 kcal/mol.

In the case of GGAAAGCGAAAGCTCTCC (((.(((....))).))), in series [1], the Tm is 44 °C. For the same sequence, the folding enthalpy in series [2] was -22.8 kcal/mol.

On to GGAAAGTCGAAAGACTCC (((..(((....)))))), for which, in series [1], the Tm worked out at 33.7 °C. Besides, in series [2], the folding enthalpy is -15.6 kcal/mol.

With GGAAATCCGAAAGGATCC (((..(((....)))))), the Tm in series [1] turned out to be 35.4 °C. In addition, the folding enthalpy in series [2] was -13.1 kcal/mol.

Regarding GGAAATCGAAAGATGTCC (((.(((....))).))), the Tm in series [1] turned out to be 40.9 °C. The folding enthalpy in series [2] was -29 kcal/mol.

For GGAACACGAAAGTGCTCC (((.(((....))).))), in series [1], the Tm came out at 50.2 °C. Further, the folding enthalpy in series [2] was -40.7 kcal/mol.

For the sequence GGAACACGAAAGTGTCC (((.(((....)))))), in series [1], the Tm turned out to be 52 °C. Moreover, the folding enthalpy in series [2] was -23.5 kcal/mol.

On to GGAACAGCGAAAGCTTCC (((..(((....)))))), for which the Tm in series [1] amounted to 35.5 °C. Also, the folding enthalpy in series [2] was -18.4 kcal/mol.

Consider GGAACCCGAAAGGGGTCC (((.(((....))).))), for which the Tm in series [1] was 68.2 °C. In series [2], the folding enthalpy is -30.4 kcal/mol.

As for GGAACCGAAAGGTAATCC ((((((....)))..))), in series [1], the Tm was found to be 26.8 °C. Besides, the folding enthalpy in series [2] was -9.87 kcal/mol.

Turning to GGAACCGAAAGGTACTCC ((((((....)))..))), the Tm in series [1] came out at 33.3 °C. Moreover, in series [2], the folding enthalpy is -12.6 kcal/mol.

In the case of GGAACCGAAAGGTGTTCC ((((((....)))..))), in series [1], the Tm stood at 40.5 °C. Further, the folding enthalpy in series [2] is -17.6 kcal/mol.

GGAACGACGAAAGTCTCC (((..(((....)))))): the Tm in series [1] was 27.6 °C. Also, the folding enthalpy in series [2] was -10.9 kcal/mol.

For the sequence GGAACGGGAAACCGCTCC (((.(((....))).))), in series [1], the Tm was found to be 48.7 °C. For the same sequence, in series [2], the folding enthalpy was -28.1 kcal/mol.

As to GGAACTCGAAAGAGGTCC (((.(((....))).))), the Tm in series [1] amounted to 60 °C. For the same sequence, the folding enthalpy in series [2] is -39 kcal/mol.

On to GGAAGACGAAAGTCTCC (((.(((....)))))), for which the Tm in series [1] is 52.3 °C. For the same sequence, the folding enthalpy in series [2] was -20.9 kcal/mol.

On to GGAAGAGCGAAAGCTTCC (((..(((....)))))), for which the Tm in series [1] was found to be 43.8 °C. In addition, in series [2], the folding enthalpy is -16.1 kcal/mol.

Consider GGAAGCGAAAGCTAATCC ((((((....)))..))), for which the Tm in series [1] was determined as 26.7 °C. In addition, the folding enthalpy in series [2] was -12 kcal/mol.
